Test results taken from ChEMBL document CHEMBL4219061, “Structure-activity relationships of cryptopleurine analogs with E-ring modifications as anti-hepatitis C virus agents” (Bioorg Med Chem, 2018).
Calls of active or inactive are those of the source. No cut-off for these calls is given here.

Tests used:
Hepatitis B virus = test: Antiviral activity against HBV infected in human HepG2(2.2.15) cells assessed as inhibition of viral DNA level after 6 days by Southern blot analysis; type: functional; details: HepG2 2.2.15, 144 h
Method in brief: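 HepG2.2.15 cells (HBV genome integrated; MEME, 10% FCS, kanamycin) seeded ~5 × 10^5 per well and grown 6 days, then given compound for 6 days with fresh medium every other day. Total DNA (20 μg) run on 1% agarose, blotted, hybridized overnight at 65 °C with 32P-labeled full-length HBV probe; read by film or PhosphorImager.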

HepG2 2.2.15 [1] = test: Cytotoxicity against human HepG2(2.2.15) cells assessed as cell growth inhibition; type: cell-based
Method in brief: (§1)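 Cell growth measured against DMSO vehicle in HepG2.2.15 cells (MEME, 10% FCS, 50 µg/ml kanamycin) or in Huh-luc/neo-ET cells. IC50 = concentration giving 50% inhibition of cell growth. Mean ± SD of three independent experiments.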

Hepatitis C virus = test: Antiviral activity against HCV genotype 1b con1 infected in human Huh-luc/neo-ET cells assessed as inhibition of viral replication after 72 hrs; type: functional, organism-based, Hepacivirus hominis; details: isolate Con1, Huh-luc/neo-ET
Method in brief: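 Firefly-luciferase reporter in the Con1 genotype 1b subgenomic replicon used to follow HCV replication in Huh-luc/neo-ET cells, tested without G418 (routinely kept in DMEM, 10% FBS, 1 mM nonessential amino acids, 250 µg/ml G418, 37 °C, 5% CO2). Luciferase read on a plate reader. EC50 = concentration giving 50% inhibition of replication versus DMSO vehicle. Mean ± SD of three independent experiments.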

[2] = Cytotoxicity against human Huh-luc/neo-ET cells assessed as cell growth inhibition; type: cell-based; method in brief: as §1
[3] = Therapeutic index, ratio of IC50 for human Huh-luc/neo-ET cells to EC50 for HCV genotype 1b con1; type: toxicity; details: Huh-luc/neo-ET cells (HCV genotype 1b con1), read-out: Ratio IC50/EC50
[4] = biological target: Heat shock cognate 71 kDa protein (Homo sapiens) (UniProt P11142); test: Allosteric regulation of recombinant HSC70 (unknown origin) ATPase activity assessed as increase in ADP production at 10 uM after 10 mins in presence of HCV wild type poly U/UC RNA by HPLC analysis
Chain of Heat shock cognate 71 kDa protein (Homo sapiens) (P11142 2-646 limits assumed): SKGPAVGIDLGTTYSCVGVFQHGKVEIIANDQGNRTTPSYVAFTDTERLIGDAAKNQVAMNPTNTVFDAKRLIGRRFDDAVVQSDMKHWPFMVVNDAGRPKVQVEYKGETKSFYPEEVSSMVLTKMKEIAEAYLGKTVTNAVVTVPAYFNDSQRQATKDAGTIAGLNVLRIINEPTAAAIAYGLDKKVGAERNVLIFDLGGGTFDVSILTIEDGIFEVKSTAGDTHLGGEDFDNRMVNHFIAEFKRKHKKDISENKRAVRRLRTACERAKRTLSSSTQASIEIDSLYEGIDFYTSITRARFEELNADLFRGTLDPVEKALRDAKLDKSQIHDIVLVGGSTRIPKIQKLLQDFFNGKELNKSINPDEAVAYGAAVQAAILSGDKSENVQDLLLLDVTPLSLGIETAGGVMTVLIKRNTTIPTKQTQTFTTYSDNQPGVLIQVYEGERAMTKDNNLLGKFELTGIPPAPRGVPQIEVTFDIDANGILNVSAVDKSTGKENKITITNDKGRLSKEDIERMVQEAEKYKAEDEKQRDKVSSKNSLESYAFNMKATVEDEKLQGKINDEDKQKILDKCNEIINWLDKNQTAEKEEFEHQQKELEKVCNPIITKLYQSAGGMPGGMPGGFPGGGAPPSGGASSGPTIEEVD
Method in brief: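 Recombinant Hsc70 (0.25 μM) incubated with compound at 10 μM plus ATP and 0.5 μM HCV wild-type poly U/UC RNA in MOPS buffer pH 7.4 (Mg(OAc)2, KOAc, DTT, BSA), 37 °C, 10 min. Stopped with TCA (15% final), extracted with trichlorotrifluoroethane:trioctylamine, ADP quantified by HPLC against standard curve on same column. Mean ± SD, three experiments.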

[5] = biological target: Heat shock cognate 71 kDa protein (Homo sapiens) (UniProt P11142); test: Displacement of biotinylated-rac-cryptopleurine from recombinant HSC70 (unknown origin) […] by Western blot analysis
Method in brief: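 Biotinylated rac-cryptopleurine loaded overnight at room temperature onto streptavidin resin in 50% DMSO/50% protein-binding buffer (20 mM Hepes pH 7.9, 100 mM NaCl, 0.5% NP-40, 6 mM MgCl2). Resin washed, then incubated 2 h at room temperature with recombinant His-Hsc70 (E. coli BL21(DE3)pLysS, Ni-NTA purified) in 2.5% BSA. Bound Hsc70 eluted with buffer alone or with compound.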

[6] = biological target: Heat shock cognate 71 kDa protein (Homo sapiens) (UniProt P11142); test: Induction of HSC70 chaperone activity in human Huh-luc/neo-ET cells co-transfected with FLAG-tagged CHIP assessed as reduction in HCV RNA NS3 protein expression at 3 nM after 24 hrs; type: cell-based
Method in brief: (§2)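 Huh-luc/neo-ET replicon cells transiently transfected with FLAG-tagged CHIP plasmid or empty vector and treated with compound for 24 h. HCV RNA and NS3 and NS5A protein levels measured. Representative of more than two independent experiments; two-tailed Student's t-test, p < .05.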

[7] = biological target: Heat shock cognate 71 kDa protein (Homo sapiens) (UniProt P11142); test: Induction of HSC70 chaperone activity in human Huh-luc/neo-ET cells assessed as reduction in HCV RNA NS5A protein expression at 3 nM after 24 hrs; type: cell-based; method in brief: as §2
[8] = biological target: Heat shock cognate 71 kDa protein (Homo sapiens) (UniProt P11142); test: Induction of HSC70 chaperone activity in human Huh-luc/neo-ET cells co-transfected with FLAG-tagged CHIP assessed as reduction in HCV RNA NS5A protein expression at 3 nM after 24 hrs; type: cell-based; method in brief: as §2
[9] = Effect on […] CHIP expression in human Huh-luc/neo-ET cells at 3 nM after 24 hrs; type: ADME, cell-based; details: 0.003 µM
[10] = biological target: Heat shock cognate 71 kDa protein (Homo sapiens) (UniProt P11142); test: Induction of HSC70 (unknown origin) chaperone activity assessed as reactivation of guanidine-denatured luciferase at 10 uM in presence of human recombinant CHIP by luciferase reporter gene assay
HepG2 2.2.15 [11] = test: Effect on HSC70 expression in human HepG2(2.2.15) cells at 3 nM measured up to 72 hrs by Western blot analysis; type: functional, cell-based
[12] = biological target: Heat shock cognate 71 kDa protein (Homo sapiens) (UniProt P11142); test: Induction of HSC70 chaperone activity in human Huh-luc/neo-ET cells assessed as reduction in HCV RNA NS3 protein expression at 3 nM after 24 hrs; type: cell-based; method in brief: as §2
[13] = biological target: Heat shock cognate 71 kDa protein (Homo sapiens) (UniProt P11142); test: Induction of HSC70 chaperone activity in human Huh-luc/neo-ET cells assessed as reduction in HCV RNA NS3 protein expression at 6 nM after 24 hrs; type: cell-based
Method in brief: (§3)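 Huh-luc/neo-ET replicon cells (HCV 1b Con1, DMEM, 10% FBS) transiently transfected with FLAG-CHIP plasmid or empty vector, then treated 24 h with compound. HCV RNA, NS3 and NS5A protein levels measured. Representative of more than two independent experiments; two-tailed Student's t-test, p < .05.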

[14] = biological target: Heat shock cognate 71 kDa protein (Homo sapiens) (UniProt P11142); test: Induction of HSC70 chaperone activity in human Huh-luc/neo-ET cells co-transfected with FLAG-tagged CHIP assessed as reduction in HCV RNA NS5A protein expression at 6 nM after 24 hrs; type: cell-based; method in brief: as §3
[15] = biological target: Heat shock cognate 71 kDa protein (Homo sapiens) (UniProt P11142); test: Induction of HSC70 chaperone activity in human Huh-luc/neo-ET cells co-transfected with FLAG-tagged CHIP assessed as reduction in HCV RNA NS3 protein expression at 6 nM after 24 hrs; type: cell-based; method in brief: as §3
Huh-luc/neo-ET = test: Effect on HSC70 expression in human Huh-luc/neo-ET cells at 6 nM measured up to 72 hrs by Western blot analysis
[16] = Effect on […] CHIP expression in human Huh-luc/neo-ET cells at 6 nM after 24 hrs; type: ADME, cell-based; details: 0.006 µM
[17] = biological target: Heat shock cognate 71 kDa protein (Homo sapiens) (UniProt P11142); test: Induction of HSC70 chaperone activity in human Huh-luc/neo-ET cells assessed as reduction in HCV RNA NS5A protein expression at 6 nM after 24 hrs; type: cell-based; method in brief: as §3

Structure (SMILES)	EC10 (Hepatitis B virus)	IC50 (HepG2 2.2.15 [1])	EC50 (Hepatitis C virus)	IC50 [2]	selectivity ratio [3]	Activity [4]	displacement activity (active/not active) [5]	further results
COc1ccc2c3c(c4cc(OC)c(OC)cc4c2c1)C[C@H]1CCCCCN1C3 (racemic)	> 1000 nM	2700 nM	52.3 nM	300 nM	5.75			
COc1ccc2c3c(c4cc(OC)c(OC)cc4c2c1)C[C@H]1CNCCN1C3 (racemic)	> 500 nM	1400 nM	183 nM	1000 nM	5.46			
COc1ccc2c3c(c4cc(OC)c(OC)cc4c2c1)C[C@H]1CC[C@@H](O)CN1C3 (racemic)	> 25 nM	258 nM	3 nM	21.3 nM	7.1	Active	inactive	
COc1ccc2c3c(c4cc(OC)c(OC)cc4c2c1)C[C@H]1CCN(N(C)C)CN1C3 (racemic)	> 900 nM	2400 nM	3750 nM	4000 nM	1.07			
COc1ccc2c3c(c4cc(OC)c(OC)cc4c2c1)C[C@H]1CCCCN1C3 [CRYPTOPLEURINE]	> 30 nM					Active		Activity [6]: Active; Activity [7]: Active; Activity [8]: Active; Activity [9]: Non-Toxic; Activity [10]: Active; Activity (HepG2 2.2.15 [11]): inactive; Activity [12]: Active
COc1cc2c3c(c4cc(OC)c(OC)cc4c2cc1OC)[C@H](O)[C@@H]1CCCN1C3	> 300 nM	98.9 nM	31.5 nM	91 nM	2.89			
COc1ccc2c3c(c4cc(OC)c(OC)cc4c2c1)C[C@H]1C[C@@H](O)CCN1C3 (racemic)	> 26 nM	134 nM	4.9 nM	42.1 nM	8.59		inactive	
COc1ccc2c3c(c4cc(OC)c(OC)cc4c2c1)C[C@H]1CN(C2CC2)CN1C3 (racemic)	> 300 nM	820 nM	750 nM	1000 nM	1.33			
COc1ccc2c3c(c4cc(OC)c(OC)cc4c2c1)C[C@H]1CC[C@H](O)CN1C3 (racemic)	> 3000 nM	1600 nM	246 nM	3750 nM	15.2	Active	inactive	
COc1ccc2c3c(c4cc(OC)c(OC)cc4c2c1)C[C@H]1C[C@H](O)CCN1C3	> 5.5 nM	49 nM	1.4 nM	5 nM	3.57	Active	Active	Activity [13]: Active; Activity [14]: Active; Activity [15]: Active; Activity (Huh-luc/neo-ET): inactive; Activity [10]: Active; Activity [16]: Non-Toxic; Activity [17]: Active
COc1ccc2c3c(c4cc(OC)c(OC)cc4c2c1)C[C@H]1CCOCCN1C3 (racemic)	> 300 nM	4000 nM	16.7 nM	120 nM	7.19			
COc1ccc2c3c(c4cc(OC)c(OC)cc4c2c1)C[C@H]1CCOCN1C3 (racemic)	> 500 nM	1100 nM	651 nM	1000 nM	1.54			
